Measured values as given in ChEMBL document CHEMBL1914406, “Inhibitory effect of novel 5-O-acyl juglones on mammalian DNA polymerase activity, cancer cell growth and inflammatory response” (Bioorg Med Chem, 2011).
Calls of active or inactive are those of the source. No cut-off for these calls is given here.

Target: T1, DNA polymerase kappa (Homo sapiens) (UniProt Q9UBT6)
T1 sequence (whole entry): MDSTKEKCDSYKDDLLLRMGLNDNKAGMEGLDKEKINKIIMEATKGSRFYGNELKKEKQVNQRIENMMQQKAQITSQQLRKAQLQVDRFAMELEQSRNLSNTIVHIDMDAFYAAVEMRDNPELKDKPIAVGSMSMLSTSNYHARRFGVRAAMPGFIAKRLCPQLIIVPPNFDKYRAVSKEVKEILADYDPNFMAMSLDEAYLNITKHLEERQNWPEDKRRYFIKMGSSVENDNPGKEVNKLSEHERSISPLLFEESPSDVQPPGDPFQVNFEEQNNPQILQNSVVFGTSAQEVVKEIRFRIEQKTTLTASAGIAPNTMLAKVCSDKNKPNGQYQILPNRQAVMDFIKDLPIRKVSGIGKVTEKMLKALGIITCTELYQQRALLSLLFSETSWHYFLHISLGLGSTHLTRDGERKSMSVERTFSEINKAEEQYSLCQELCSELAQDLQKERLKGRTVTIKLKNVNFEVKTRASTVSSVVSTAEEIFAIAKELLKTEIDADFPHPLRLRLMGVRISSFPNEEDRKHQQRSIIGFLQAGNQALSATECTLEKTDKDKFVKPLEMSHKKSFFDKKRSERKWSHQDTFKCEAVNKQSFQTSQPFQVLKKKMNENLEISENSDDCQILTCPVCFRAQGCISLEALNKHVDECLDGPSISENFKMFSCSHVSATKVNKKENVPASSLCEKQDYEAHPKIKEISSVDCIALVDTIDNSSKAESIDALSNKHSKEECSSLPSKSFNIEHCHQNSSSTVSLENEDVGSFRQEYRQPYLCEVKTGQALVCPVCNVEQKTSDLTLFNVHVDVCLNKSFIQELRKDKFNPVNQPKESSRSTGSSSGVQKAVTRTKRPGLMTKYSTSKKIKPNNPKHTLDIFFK
Assay: Inhibition of C-terminal His6-tagged human DNA polymerase kappa (amino acids 1 to 560) using poly(dA)/oligo(dT)18 (A/T = 2/1) and dTTP as the DNA template-primer and nucleotide substrate at 10 uM after 60 mins
Settings: not given

SMILES | inhibition
CC/C=C\C/C=C\C/C=C\C/C=C\C/C=C\C/C=C\CCC(=O)O [DOCONEXENT] | inactive
CCCCCC(=O)O [HEXANOATE] | inactive
CC/C=C\C/C=C\C/C=C\C/C=C\C/C=C\CCCC(=O)O [ICOSAPENT] | inactive

System: not listed separately
Assay: Cytotoxicity against mouse RAW264.7 cells
Type: cell-based
Settings: read-out: LD50 (the source's name)

SMILES | CC50 [µM]
CC/C=C\C/C=C\C/C=C\C/C=C\C/C=C\C/C=C\CCC(=O)O [DOCONEXENT] | > 10
CCCCCC(=O)O [HEXANOATE] | > 10
CC/C=C\C/C=C\C/C=C\C/C=C\C/C=C\CCCC(=O)O [ICOSAPENT] | > 10

Target: T2, DNA polymerase lambda (Homo sapiens) (UniProt Q9UGP5)
T2 sequence (whole entry): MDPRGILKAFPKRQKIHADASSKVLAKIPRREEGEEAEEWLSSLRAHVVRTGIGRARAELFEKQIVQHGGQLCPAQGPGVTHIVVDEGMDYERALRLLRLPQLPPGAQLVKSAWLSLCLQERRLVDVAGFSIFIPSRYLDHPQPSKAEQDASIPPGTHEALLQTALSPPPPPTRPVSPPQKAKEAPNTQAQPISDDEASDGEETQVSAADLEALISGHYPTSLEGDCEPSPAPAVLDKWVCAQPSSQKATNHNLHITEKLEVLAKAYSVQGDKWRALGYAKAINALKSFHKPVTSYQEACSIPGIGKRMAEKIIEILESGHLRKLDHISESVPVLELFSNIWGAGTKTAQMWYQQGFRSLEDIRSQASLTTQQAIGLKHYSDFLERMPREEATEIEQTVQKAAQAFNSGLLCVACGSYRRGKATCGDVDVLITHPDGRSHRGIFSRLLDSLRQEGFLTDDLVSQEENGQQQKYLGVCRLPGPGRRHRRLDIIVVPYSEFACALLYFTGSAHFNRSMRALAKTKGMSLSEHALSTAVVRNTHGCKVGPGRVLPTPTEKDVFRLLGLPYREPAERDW
Assay: Inhibition of recombinant His-tagged human DNA polymerase lambda using poly(dA)/oligo(dT)18 (A/T = 2/1) and dTTP as the DNA template-primer and nucleotide substrate at 10 uM after 60 mins
Settings: not given
How it was run: (§1)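 Compound in DMSO, sonicated 30 s. Premixed 0 °C, 10 min with enzyme (0.05 units) in 50 mM Tris-HCl pH 7.5, 1 mM DTT, 50% glycerol, 0.1 mM EDTA, then added to standard reaction mixture. Template-primers: poly(dA)/oligo(dT)18 (2/1) for pols, oligo(dT)18 for TdT, poly(rA)/oligo(dT)18 for HIV-1 RT, with [3H]dTTP. 60 min at 37 °C (Taq 74 °C). Activity relative to no-inhibitor control; mean ± SE of three experiments.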

SMILES | inhibition
CC/C=C\C/C=C\C/C=C\C/C=C\C/C=C\C/C=C\CCC(=O)O [DOCONEXENT] | inactive
CCCCCC(=O)O [HEXANOATE] | inactive
CC/C=C\C/C=C\C/C=C\C/C=C\C/C=C\CCCC(=O)O [ICOSAPENT] | inactive

Organism: Homo sapiens
Assay: Inhibition of histidine-tagged human DNA polymerase gamma using bovine deoxyribonuclease 1-treated DNA and dNTP as the DNA template-primer and nucleotide substrate at 10 uM after 60 mins
Settings: not given

SMILES | inhibition
CC/C=C\C/C=C\C/C=C\C/C=C\C/C=C\C/C=C\CCC(=O)O [DOCONEXENT] | inactive
CCCCCC(=O)O [HEXANOATE] | inactive
CC/C=C\C/C=C\C/C=C\C/C=C\C/C=C\CCCC(=O)O [ICOSAPENT] | inactive

System: RAW264.7
Assay: Cytotoxicity against mouse RAW264.7 cells at 5 uM
Type: cell-based
Settings: raw264.7, 5 µM

SMILES | Activity
CC/C=C\C/C=C\C/C=C\C/C=C\C/C=C\C/C=C\CCC(=O)O [DOCONEXENT] | Non-toxic
CCCCCC(=O)O [HEXANOATE] | Non-toxic
CC/C=C\C/C=C\C/C=C\C/C=C\C/C=C\CCCC(=O)O [ICOSAPENT] | Non-toxic

System: Mus musculus
Assay: Antiinflammatory activity in mouse assessed as inhibition of TPA-induced mouse ear edema at 500 ug/ear administered 30 mins before TPA challenge measured after 7 hrs relative to untreated control
Type: functional, organism-based
Settings: not given
How it was run: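 Compound (500 µg) applied to one mouse ear; 30 min later TPA (0.5 µg) applied to both ears. Edema scored after 7 h and expressed as percentage of edema. Mean ± SE, n = 6.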

SMILES | Activity
CC/C=C\C/C=C\C/C=C\C/C=C\C/C=C\C/C=C\CCC(=O)O [DOCONEXENT] | inactive
CCCCCC(=O)O [HEXANOATE] | inactive
CC/C=C\C/C=C\C/C=C\C/C=C\C/C=C\CCCC(=O)O [ICOSAPENT] | inactive

Target: T2, DNA polymerase lambda (Homo sapiens)
Assay: Inhibition of recombinant His-tagged human DNA polymerase lambda using bovine deoxyribonuclease 1-treated DNA and dNTP as the DNA template-primer and nucleotide substrate at 10 uM after 60 mins
Settings: not given

SMILES | inhibition
CC/C=C\C/C=C\C/C=C\C/C=C\C/C=C\C/C=C\CCC(=O)O [DOCONEXENT] | inactive
CCCCCC(=O)O [HEXANOATE] | inactive
CC/C=C\C/C=C\C/C=C\C/C=C\C/C=C\CCCC(=O)O [ICOSAPENT] | inactive

System: HCT-116
Assay: Cytotoxicity against human HCT116 cells by WST-1 assay
Type: functional, cell-based
Settings: not given
How it was run: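 HCT116 colon carcinoma cells (ATCC) grown in McCoy's 5A with 10% FBS, penicillin and streptomycin, 37 °C, 5% CO2. Plated at 1 × 10⁴ cells/well together with compound, which was diluted from a 10 mM DMSO stock into medium (final 0.5% DMSO). Incubated 24 h. Viability read by WST-1, expressed relative to untreated cells.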

SMILES | Activity
CC/C=C\C/C=C\C/C=C\C/C=C\C/C=C\C/C=C\CCC(=O)O [DOCONEXENT] | inactive
CCCCCC(=O)O [HEXANOATE] | inactive
CC/C=C\C/C=C\C/C=C\C/C=C\C/C=C\CCCC(=O)O [ICOSAPENT] | inactive

Organism: Bos taurus
Assay: Inhibition of calf DNA polymerase alpha using poly(dA)/oligo(dT)18 (A/T = 2/1) and dTTP as the DNA template-primer and nucleotide substrate at 10 uM after 60 mins
Settings: not given
How it was run: as §1

SMILES | inhibition
CC/C=C\C/C=C\C/C=C\C/C=C\C/C=C\C/C=C\CCC(=O)O [DOCONEXENT] | inactive
CCCCCC(=O)O [HEXANOATE] | inactive
CC/C=C\C/C=C\C/C=C\C/C=C\C/C=C\CCCC(=O)O [ICOSAPENT] | inactive

Target: T1, DNA polymerase kappa (Homo sapiens)
Assay: Inhibition of C-terminal His6-tagged human DNA polymerase kappa (amino acids 1 to 560) using bovine deoxyribonuclease 1-treated DNA and dNTP as the DNA template-primer and nucleotide substrate at 10 uM after 60 mins
Settings: not given

SMILES | inhibition
CC/C=C\C/C=C\C/C=C\C/C=C\C/C=C\C/C=C\CCC(=O)O [DOCONEXENT] | inactive
CCCCCC(=O)O [HEXANOATE] | inactive
CC/C=C\C/C=C\C/C=C\C/C=C\C/C=C\CCCC(=O)O [ICOSAPENT] | inactive

Organism: Homo sapiens
Assay: Inhibition of histidine-tagged human DNA polymerase gamma using poly(dA)/oligo(dT)18 (A/T = 2/1) and dTTP as the DNA template-primer and nucleotide substrate at 10 uM after 60 mins
Settings: not given
How it was run: as §1

SMILES | inhibition
CC/C=C\C/C=C\C/C=C\C/C=C\C/C=C\C/C=C\CCC(=O)O [DOCONEXENT] | inactive
CCCCCC(=O)O [HEXANOATE] | inactive
CC/C=C\C/C=C\C/C=C\C/C=C\C/C=C\CCCC(=O)O [ICOSAPENT] | inactive

System: RAW264.7
Assay: Antiinflammatory activity in mouse RAW264.7 cells assessed as inhibition of LPS-induced TNFalpha secretion at 5 uM treated 30 mins before LPS challenge measured after 24 hrs by ELISA
Type: functional, cell-based
Settings: not given
How it was run: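 RAW264.7 cells in MEM with 4.5 g/L glucose, 10% FCS, 5 mM L-glutamine, at 37 °C in 5% CO2. Seeded at 5 × 10⁴ cells/well and grown 24 h. Compound (final 1 and 5 µM) given 30 min before 100 ng/mL LPS. After 24 h, TNF-α in the medium measured by ELISA, relative to the no-compound value (100%). Mean ± SE, n = 4.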

SMILES | Activity
CC/C=C\C/C=C\C/C=C\C/C=C\C/C=C\C/C=C\CCC(=O)O [DOCONEXENT] | inactive
CCCCCC(=O)O [HEXANOATE] | inactive
CC/C=C\C/C=C\C/C=C\C/C=C\C/C=C\CCCC(=O)O [ICOSAPENT] | inactive

Organism: Bos taurus
Assay: Inhibition of calf DNA polymerase alpha using bovine deoxyribonuclease 1-treated DNA and dNTP as the DNA template-primer and nucleotide substrate at 10 uM after 60 mins
Settings: not given

SMILES | inhibition
CC/C=C\C/C=C\C/C=C\C/C=C\C/C=C\C/C=C\CCC(=O)O [DOCONEXENT] | inactive
CCCCCC(=O)O [HEXANOATE] | inactive
CC/C=C\C/C=C\C/C=C\C/C=C\C/C=C\CCCC(=O)O [ICOSAPENT] | inactive
